ChEMBL document CHEMBL3421528, “Synthesis and evaluation of fluorinated fingolimod (FTY720) analogues for sphingosine-1-phosphate receptor molecular imaging by positron emission tomography” (J Med Chem, 2015)

Experiments:
[1] = target: Sphingosine 1-phosphate receptor 3 (Homo sapiens) (UniProt Q99500); assay: Agonist activity at human S1P3 receptor overexpressed in CHO cells assessed as p44/42 MAPK phosphorylation at 1 uM by Western blot analysis; assay type: cell-based; settings: TDE = time-dependent effect
Chain of Sphingosine 1-phosphate receptor 3 (Homo sapiens) (Q99500 whole entry): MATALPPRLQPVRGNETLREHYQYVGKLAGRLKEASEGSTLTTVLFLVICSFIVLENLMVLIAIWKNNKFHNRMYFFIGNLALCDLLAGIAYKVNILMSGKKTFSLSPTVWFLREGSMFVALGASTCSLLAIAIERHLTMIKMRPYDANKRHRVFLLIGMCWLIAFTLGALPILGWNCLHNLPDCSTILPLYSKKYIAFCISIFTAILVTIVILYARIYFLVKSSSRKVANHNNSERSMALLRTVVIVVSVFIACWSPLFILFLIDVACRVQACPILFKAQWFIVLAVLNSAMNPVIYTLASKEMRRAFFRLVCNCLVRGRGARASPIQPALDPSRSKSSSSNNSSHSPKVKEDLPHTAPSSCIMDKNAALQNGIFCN
How it was run: (§1)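 Stably transfected CHO cells overexpressing human S1P1 or S1P3 receptor, serum-starved overnight, then stimulated with test compounds alongside S1P in the same experiment for the indicated times. Cells lysed and lysates resolved on 12% SDS-PAGE gels for Western blot read-out.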

[2] = target: Sphingosine 1-phosphate receptor 1 (Homo sapiens) (UniProt P21453); assay: Agonist activity at human S1P1 receptor overexpressed in CHO cells assessed as p44/42 MAPK phosphorylation at 1 uM by Western blot analysis; assay type: cell-based; settings: TDE = time-dependent effect; how it was run: as §1
Chain of Sphingosine 1-phosphate receptor 1 (Homo sapiens) (P21453 whole entry): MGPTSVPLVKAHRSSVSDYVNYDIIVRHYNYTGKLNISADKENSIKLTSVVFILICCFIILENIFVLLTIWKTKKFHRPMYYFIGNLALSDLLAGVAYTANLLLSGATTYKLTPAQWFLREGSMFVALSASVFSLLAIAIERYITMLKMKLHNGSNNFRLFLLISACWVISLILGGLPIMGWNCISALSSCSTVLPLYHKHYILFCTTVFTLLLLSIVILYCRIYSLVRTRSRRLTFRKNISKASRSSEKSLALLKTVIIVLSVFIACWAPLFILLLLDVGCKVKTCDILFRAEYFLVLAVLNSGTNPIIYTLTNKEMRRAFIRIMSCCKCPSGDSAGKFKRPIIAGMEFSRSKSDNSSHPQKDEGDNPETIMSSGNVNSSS

Lung [3] = assay: Drug uptake in wild type C57BL/6 mouse lung at 400 KBq/g, iv measured at 20 mins by PET/CT analysis; assay type: ADME, organism-based; settings: in vivo
How it was run: (§2)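 Male C57BL/6 wild-type mice, 13 weeks old, 21−26 g (n = 4), anaesthetised with isoflurane/O₂. 18F tracer given as a tail-vein bolus of 400 kBq/g in 100 μL, flushed with 100 μL saline. Dynamic list-mode PET was acquired, with CT-defined volumes of interest over the organs. Uptake was expressed as counts/mL in the VOI divided by total mouse counts ×100 (%ID/mL). Time-activity curves ran 0−90 min p.i.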

Blood = assay: Drug uptake in wild type C57BL/6 mouse blood at 400 KBq/g, iv measured at 90 mins by PET analysis; assay type: ADME, organism-based; settings: in vivo, 1.5 h; how it was run: as §2
Bone = assay: Drug uptake in wild type C57BL/6 mouse bone at 400 KBq/g, iv measured at 90 mins by PET/CT analysis; assay type: ADME, organism-based, Bone element; settings: in vivo, 1.5 h; how it was run: as §2
Mus musculus [4] = assay: Drug uptake in wild type C57BL/6 mouse body parts at 400 KBq/g, iv measured at 90 mins by PET/CT analysis; assay type: ADME, organism-based; settings: in vivo, 1.5 h; how it was run: as §2
Lung [5] = assay: Drug uptake in wild type C57BL/6 mouse lung at 400 KBq/g, iv measured at 90 mins by PET/CT analysis; assay type: ADME, organism-based; settings: in vivo, 1.5 h; how it was run: as §2
Spleen [6] = assay: Drug uptake in wild type C57BL/6 mouse spleen at 400 KBq/g, iv measured at 10 mins by PET/CT analysis; assay type: ADME, organism-based; settings: in vivo; how it was run: as §2
Kidney = assay: Drug uptake in wild type C57BL/6 mouse kidney at 400 KBq/g, iv measured at 90 mins by PET/CT analysis; assay type: ADME, organism-based; settings: in vivo, 1.5 h; how it was run: as §2
Liver = assay: Drug uptake in wild type C57BL/6 mouse liver at 400 KBq/g, iv measured at 10 mins by PET/CT analysis; assay type: ADME, organism-based; settings: in vivo; how it was run: as §2
[7] = Drug uptake in wild type C57BL/6 mouse myocardium at 400 KBq/g, iv measured at 10 mins by PET/CT analysis; assay type: ADME, organism-based; settings: in vivo; how it was run: as §2
Spleen [8] = assay: Drug uptake in wild type C57BL/6 mouse spleen at 400 KBq/g, iv measured at 30 mins by PET/CT analysis; assay type: ADME, organism-based; settings: in vivo, 0.5 h; how it was run: as §2
Serum = assay: Metabolic stability in human serum assessed as retention time at 8.7 MBq at 37 degC after 90 mins by HPLC analysis; assay type: ADME, cell-free; settings: 1.5 h
How it was run: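 Formulated 18F tracer (20 μL, 8.7 MBq) was added to 200 μL human serum and incubated at 37 °C. Samples were taken at 10, 30, 60 and 90 min and quenched in MeOH/CH₂Cl₂ 1:1. After centrifugation, supernatants were analysed by C18 radio-HPLC (10−90% CH₃CN/0.1% TFA gradient over 15 min, 1.0 mL/min, 254 nm).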

Mus musculus [9] = assay: In vivo inhibition of S1P1 receptor in mouse assessed as peripheral blood WBC at 1.25 mg/kg, ip after 24 hrs by flow cytometric analysis (reference value: 8.94 +/- 0.59 10^6/ml); assay type: functional; settings: route intraperitoneal
Mus musculus [10] = assay: In vivo inhibition of S1P1 receptor in mouse assessed as peripheral blood CD8+ cells at 1.25 mg/kg, ip after 24 hrs by flow cytometric analysis (reference value: 0.48 +/- 0.05 10^6/ml); assay type: functional; settings: route intraperitoneal
Mus musculus [11] = assay: In vivo inhibition of S1P1 receptor in mouse assessed as peripheral blood B cells at 1.25 mg/kg, ip after 24 hrs by flow cytometric analysis (reference value: 4.72 +/- 0.53 10^6/ml); assay type: functional; settings: route intraperitoneal
Mus musculus [12] = assay: In vivo inhibition of S1P1 receptor in mouse assessed as reduction of peripheral blood CD8+ cells at 1.25 mg/kg, ip after 24 hrs by flow cytometric analysis relative to control; assay type: functional; settings: in the assay text read “CD4+ cells” for “CD8+ cells”, route intraperitoneal
How it was run: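 Compound given intraperitoneally at 1.25 mg/kg in 0.9% NaCl (0.2 mg/mL); blood taken retro-orbitally into EDTA after 24 h. Lymphocytes counted by flow cytometry after red-cell lysis and compared with untreated mice. Mean ± SEM, n ≥ 3 independent experiments; p < 0.05 versus control.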

Mus musculus [13] = assay: In vivo inhibition of S1P1 receptor in mouse assessed as reduction of peripheral blood CD4+ cells at 1.25 mg/kg, ip after 24 hrs by flow cytometric analysis relative to control

Row | Drug uptake (Lung [3]) [%ID/ml] | Drug uptake (Blood) [%ID/ml] | Drug uptake (Bone) | Drug uptake (Mus musculus [4]) | Drug uptake (Lung [5]) [%ID/ml] | Drug uptake (Kidney) [%ID/ml] | Drug uptake (Liver) [%ID/ml] | Drug uptake [7] [%ID/ml] | SMILES | Activity [1] | Activity [2] | Activity (Mus musculus [9]) [×10⁶ /ml] | Activity (Mus musculus [10]) [×10⁶ /ml] | Activity (Mus musculus [11]) [×10⁶ /ml] | inhibition in vivo at 1.25 mg/kg (Mus musculus [12]) [%] | other results
1 | 5 | 4 | Not Active | Not Active | 4 | 20 | 25 | 8 | NC(CO)(CO)CCc1ccc(CCCCCC[18F])cc1 |  |  |  |  |  |  | Drug uptake (Spleen [6]): 7 %ID/ml
2 | 6.4 | 4 | Not Active | Not Active | 4.8 | 20 | 25 | 8.6 | NC(CO)(CO)CCc1ccc(CCCCCCCC[18F])cc1 |  |  |  |  |  |  | Drug uptake (Spleen [8]): 7.8 %ID/ml; Retention_time (Serum): 11.15 min

Continued, compound first:

Row | SMILES | Drug uptake (Lung [3]) [%ID/ml] | Drug uptake (Blood) [%ID/ml] | Drug uptake (Bone) | Drug uptake (Mus musculus [4]) | Drug uptake (Lung [5]) [%ID/ml] | Drug uptake (Kidney) [%ID/ml] | Drug uptake (Liver) [%ID/ml] | Drug uptake [7] [%ID/ml] | Activity [1] | Activity [2] | Activity (Mus musculus [9]) [×10⁶ /ml] | Activity (Mus musculus [10]) [×10⁶ /ml] | Activity (Mus musculus [11]) [×10⁶ /ml] | inhibition in vivo at 1.25 mg/kg (Mus musculus [12]) [%] | other results
3 | CCCCCCCCCCCCC/C=C/[C@@H](O)[C@@H](N)COP(=O)(O)O |  |  |  |  |  |  |  |  | tde | tde |  |  |  |  | 
4 | NC(CO)(CO)CCc1ccc(CCCCCCF)cc1 |  |  |  |  |  |  |  |  |  |  | 4.91 | 0.25 | 2.23 | 59 | 
5 | NC(CO)(CCc1ccc(CCCCCCCCF)cc1)COP(=O)(O)O (stereo not given) |  |  |  |  |  |  |  |  | tde | tde | 3.93 | 0.14 | 1.05 |  | inhibition in vivo at 1.25 mg/kg (Mus musculus [13]): 89%
6 | NC(CO)(CO)CCc1ccc(CCCCCCCCF)cc1 |  |  |  |  |  |  |  |  |  |  | 3.04 | 0.03 | 1.03 | 95 | 
